From publication PMC8268672 (Bioorganic Chemistry, 2021)
Converted amounts (≈) assume the structure as drawn. Where two headings read alike, the source gives them in different places.

How the values were obtained:
[1] = tested on: Influenza A/H1N1 A/Ned/378/05; assay: CPE reduction assay in MDCK cells; type: cell-based; settings: Influenza A virus
[2] = tested on: Madin Darby canine kidney (MDCK) cells; settings: dog
[3] = tested on: Bacillus cereus (NCIM-2458); assay: Agar disk diffusion, inhibition zone; type: cell-based; settings: 100 µg/8 mm disc, triplicate, mean ± SD
[4] = tested on: Cryptococcus neoformans (ATCC 9011); assay: Agar disk diffusion, inhibition zone; type: cell-based; settings: 100 µg/8 mm disc, triplicate, mean ± SD
Adeno virus-2 = assay: CPE reduction assay in HEL cells; type: cell-based; settings: read-out: Antiviral EC50, Adeno virus-2
[5] = tested on: Pseudomonas aeruginosa (MCCB 0035); assay: MIC, broth microdilution; type: cell-based; settings: read-out: Minimum inhibitory concentration (MIC), PA
Method in brief: (§1)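 Broth microdilution per CLSI in Mueller-Hinton broth, using two-fold serial dilutions of test compound and reference drugs from 512 to 0.25. Bacterial broth cultures were grown 2-6 h to 0.5 McFarland turbidity, then diluted with sterile solution to the final inoculum. MIC is reported in µg/mL.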

[6] = tested on: Bacillus cereus (NCIM-2458); assay: MIC, broth microdilution; type: cell-based; settings: NCIM2458, read-out: Minimum inhibitory concentration (MIC), BC
Method in brief: as §1

[7] = tested on: Salmonella typhimurium (NCIM-2501); assay: Agar disk diffusion, inhibition zone; type: cell-based; settings: 100 µg/8 mm disc, triplicate, mean ± SD
[8] = tested on: Candida albicans (NCIM 2087); assay: MIC, broth microdilution; type: cell-based; settings: NCIM2087, read-out: Minimum inhibitory concentration (MIC), CA
Method in brief: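 CLSI broth microdilution in Sabouraud liquid medium, with test compound two-fold serially diluted from 512 to 0.25. Fungal broth culture grown 24 h at 35 °C to 0.5 McFarland turbidity, then adjusted with sterile solution to a final […] inoculum. MIC expressed in µg/mL.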

Human Coronavirus (229E) = assay: CPE reduction assay in HEL cells; type: cell-based; settings: read-out: Antiviral EC50, Human Coronavirus (229E)
[9] = tested on: Streptococcus pneumonia (ATCC 49619); assay: Agar disk diffusion, inhibition zone; type: cell-based; settings: 100 µg/8 mm disc, triplicate, mean ± SD
Punta Toro virus = assay: CPE reduction assay in Vero cells; type: cell-based; settings: read-out: Antiviral EC50, Punta Toro virus
[10] = tested on: Human embryonic lung (HEL) cells; settings: HEL cell cultures; microscopically detectable alteration of normal cell morphology
Influenza B B/Ned/537/05 = assay: CPE reduction assay in MDCK cells; type: cell-based; settings: Influenza B virus, read-out: Antiviral EC50, Influenza B B/Ned/537/05, MTS
[11] = tested on: Escherichia coli (ATCC 8739); assay: MIC, broth microdilution; type: cell-based; settings: ATCC8739, read-out: Minimum inhibitory concentration (MIC), EC
Method in brief: as §1

[12] = tested on: Escherichia coli (ATCC 8739); assay: Agar disk diffusion, inhibition zone; type: cell-based; settings: 100 µg/8 mm disc, triplicate, mean ± SD
Method in brief: (§2)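 Agar disk diffusion on Mueller-Hinton agar plates seeded with a standard bacterial suspension. Test compound stock in DMSO, diluted with distilled water; 8 mm sterile filter-paper discs soaked in the solution. Ampicillin was the reference. Plates incubated at 35 °C for 24 h, in triplicate. Read-out is the average inhibition-zone diameter (mm) around each disc.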

[13] = tested on: Candida albicans (NCIM 2087); assay: Agar disk diffusion, inhibition zone; type: cell-based; settings: 100 µg/8 mm disc, triplicate, mean ± SD
[14] = tested on: Klebsiella aerogenes (NCIM-2098); assay: MIC, broth microdilution; type: cell-based; settings: NCIM2098, read-out: Minimum inhibitory concentration (MIC), KA
Method in brief: (§3)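 Antibacterial MICs by CLSI broth microdilution in Mueller-Hinton broth. Test compounds and standard drugs are serially diluted two-fold from 512 to 0.25. The bacterial broth culture is grown 2-6 h to a 0.5 McFarland turbidity, then adjusted with sterile solution to the final inoculum.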

[15] = tested on: Aspergillus niger (NCIM 2191); assay: MIC, broth microdilution; type: cell-based; settings: NCIM2191, read-out: Minimum inhibitory concentration (MIC), AN
Method in brief: (§4)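 Antifungal MICs by CLSI broth microdilution in Sabouraud liquid medium. Test compounds and standard drugs are serially diluted two-fold from 512 to 0.25. The fungal broth culture is grown 24 h at 35 °C to a 0.5 McFarland turbidity, then adjusted with sterile solution to the final inoculum.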

[16] = tested on: Klebsiella aerogenes (NCIM-2098); assay: Agar disk diffusion, inhibition zone; type: cell-based; settings: 100 µg/8 mm disc, triplicate, mean ± SD
[17] = tested on: Aspergillus fumigatus (NCIM 2081); assay: MIC, broth microdilution; type: cell-based; settings: NCIM2081, read-out: Minimum inhibitory concentration (MIC), AF
Method in brief: as §4

Coxsackie virus B4 = assay: CPE reduction assay in Vero cells; type: cell-based; settings: Enterovirus B, read-out: Antiviral EC50, Coxsackie virus B4
[18] = tested on: Aspergillus fumigatus (NCIM 2081); assay: Agar disk diffusion, inhibition zone; type: cell-based; settings: 100 µg/8 mm disc, triplicate, mean ± SD
Yellow Fever virus = assay: microbe, parasite or virus in culture; type: cell-based; settings: Yellow fever virus, Vero, read-out: Antiviral EC50, Yellow Fever virus
[19] = tested on: Staphylococcus aureus (ATCC 29213); assay: Agar disk diffusion, inhibition zone; type: cell-based; settings: 100 µg/8 mm disc, triplicate, mean ± SD
Method in brief: as §2

Para-influenza-3 virus = assay: CPE reduction assay in Vero cells; type: cell-based, Parainfluenza-3 virus; settings: Vero, read-out: Antiviral EC50, Para-influenza-3 virus
[20] = tested on: Influenza A/H3N2 A/HK/7/87; assay: CPE reduction assay in MDCK cells; type: cell-based; settings: Influenza A virus
[21] = tested on: Cryptococcus neoformans (ATCC 9011); assay: MIC, broth microdilution; type: cell-based; settings: ATCC9011, read-out: Minimum inhibitory concentration (MIC), CN
Method in brief: as §4

[22] = tested on: Staphylococcus aureus (ATCC 29213); assay: MIC, broth microdilution; type: cell-based; settings: ATCC29213, read-out: Minimum inhibitory concentration (MIC), SA
Method in brief: as §3

[23] = tested on: Pseudomonas aeruginosa (MCCB 0035); assay: Agar disk diffusion, inhibition zone; type: cell-based; settings: 100 µg/8 mm disc, triplicate, mean ± SD
MT4 cells = settings: MT4 cell cultures; colorimetric MTT cell viability assay
[24] = tested on: Lactobacillus casei (NCIM-2651); assay: Agar disk diffusion, inhibition zone; type: cell-based; settings: 100 µg/8 mm disc, triplicate, mean ± SD
Sindbis virus = assay: CPE reduction assay in Vero cells; type: cell-based; settings: read-out: Antiviral EC50, Sindbis virus
Vero cells = settings: Vero cell cultures; microscopically detectable alteration of normal cell morphology
Reovirus-1 = assay: CPE reduction assay in Vero cells; type: cell-based; settings: read-out: Antiviral EC50, Reovirus-1
Vaccinia virus = assay: microbe, parasite or virus in culture; type: cell-based; settings: Orthopoxvirus vaccinia, HEL, read-out: Antiviral EC50, Vaccinia virus
[25] = tested on: Aspergillus niger (NCIM 2191); assay: Agar disk diffusion, inhibition zone; type: cell-based; settings: 100 µg/8 mm disc, triplicate, mean ± SD
Method in brief: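 For the fungal strain, discs soaked in test compound solution (DMSO stock diluted with distilled water) sat on seeded Mueller-Hinton agar. Clotrimazole was the reference. Incubation ran 48 h at 35 °C, in triplicate. Zone of growth inhibition recorded in mm as the mean diameter around each disc.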

[26] = read-out: Antiviral EC50, Influenza A/H1N1 A/Ned/378/05, MTS
[27] = read-out: Antiviral EC50, Influenza A/H1N1 A/Ned/378/05, visual CPE score
[28] = read-out: Antiviral EC50, Influenza A/H3N2 A/HK/7/87, MTS
[29] = read-out: Antiviral EC50, Influenza A/H3N2 A/HK/7/87, visual CPE score

Row | SMILES | EC50 [1, 26] [µM] | EC50 [1, 27] [µM] | Cytotoxicity, Minimum cytotoxic conc. [2] [µM] | Diameter of growth inhibition zone, BC [3] [mm] | Diameter of growth inhibition zone, CN [4] [mm] | EC50 (Adeno virus-2) [µM] | MIC [5] [µg/mL] | MIC [6] [µg/mL] | Diameter of growth inhibition zone, ST [7] [mm] | MIC [8] [µg/mL] | EC50 (Human Coronavirus (229E)) [µM] | Diameter of growth inhibition zone, SP [9] [mm] | EC50 (Punta Toro virus) [µM] | Minimum cytotoxic conc. [10] [µM] | EC50 (Influenza B B/Ned/537/05) [µM] | MIC [11] [µg/mL] | Diameter of growth inhibition zone, EC [12] [mm] | Diameter of growth inhibition zone, CA [13] [mm] | MIC [14] [µg/mL] | MIC [15] [µg/mL] | also measured
1 | Cc1ccc(S(=O)(=O)N2C(=O)CSC2c2ccccc2O)cc1 (stereo not drawn) [5k, 2-(2-Hydroxyphenyl)-3-[(4-methylphenyl)sulfonyl]-1,3-thiazolidin-4-one] | > 100 | > 100 | >100 | 10 ± 0.3 | 11 ± 1.2 | > 100 | 32 (≈ 91.6 µM) | 64 (≈ 183 µM) | 10 ± 0.8 | 16 (≈ 45.8 µM) | > 100 | 08 ± 0.3 | > 100 | >100 | > 100 | 32 (≈ 91.6 µM) | 18.8 ± 0.9 | 16 ± 0.32 | 32 (≈ 91.6 µM) | 32 (≈ 91.6 µM) | Diameter of growth inhibition zone, KA [16]: 12 ± 0.48 mm; MIC [17]: 32 µg/mL (≈ 91.6 µM); EC50 (Coxsackie virus B4): > 100 µM; Diameter of growth inhibition zone, AF [18]: 13 ± 1.5 mm; EC50 (Yellow Fever virus): > 100 µM; Diameter of growth inhibition zone, SA [19]: 16 ± 0.32 mm; EC50 (Para-influenza-3 virus): > 100 µM; EC50 [20, 28]: > 100 µM; EC50 [20, 29]: > 100 µM; MIC [21]: 64 µg/mL (≈ 183 µM); MIC [22]: 64 µg/mL (≈ 183 µM); Diameter of growth inhibition zone, PA [23]: 17.5 ± 0.6 mm; Minimum cytotoxic conc. (MT4 cells): >125 µM; Diameter of growth inhibition zone, LC [24]: 10 ± 1.25 mm; EC50 (Sindbis virus): > 100 µM; Minimum cytotoxic conc. (Vero cells): >100 µM; EC50 (Reovirus-1): > 100 µM; EC50 (Vaccinia virus): > 100 µM; Diameter of growth inhibition zone, AN [25]: 15 ± 0.93 mm
2 | Cc1ccc(S(=O)(=O)N2C(=O)CSC2c2ccccc2)cc1 (stereo not drawn) [5a, 3-[(4-Methylphenyl)sulfonyl]-2-phenyl-1,3-thiazolidin-4-one] | > 100 | > 100 | >100 | 08 ± 0.4 | 8.2 ± 0.5 | > 100 | 128 (≈ 384 µM) | 128 (≈ 384 µM) | 07 ± 1.5 | 64 (≈ 192 µM) | > 100 | 08 ± 0.8 | > 100 | >100 | > 100 | 64 (≈ 192 µM) | 13.2 ± 1.1 | 10.8 ± 2.3 | > 256 | 32 (≈ 96 µM) | Diameter of growth inhibition zone, KA [16]: 07 ± 1.74 mm; MIC [17]: 64 µg/mL (≈ 192 µM); EC50 (Coxsackie virus B4): > 100 µM; Diameter of growth inhibition zone, AF [18]: 10.2 ± 1.2 mm; EC50 (Yellow Fever virus): > 100 µM; Diameter of growth inhibition zone, SA [19]: 13.8 ± 0.9 mm; EC50 (Para-influenza-3 virus): > 100 µM; EC50 [20, 28]: > 100 µM; EC50 [20, 29]: > 100 µM; MIC [21]: 128 µg/mL (≈ 384 µM); MIC [22]: 64 µg/mL (≈ 192 µM); Diameter of growth inhibition zone, PA [23]: 12.5 ± 0.6 mm; Minimum cytotoxic conc. (MT4 cells): >125 µM; Diameter of growth inhibition zone, LC [24]: 10 ± 0.4 mm; EC50 (Sindbis virus): > 100 µM; Minimum cytotoxic conc. (Vero cells): >100 µM; EC50 (Reovirus-1): > 100 µM; EC50 (Vaccinia virus): > 100 µM; Diameter of growth inhibition zone, AN [25]: 10.1 ± 1.1 mm
